High-throughput results from PubChem.
Tn6 DDE FP: inhibitors of Tn6 peptide binding to human fibrin DD(E) | Fibrin DD(E) TRITC-Tn6 fluorescence polarization displacement | inhibition, % at 8.3 µM | actives 0.21% (n = 370,000);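 active = inhibition above a per-campaign cutoff: mean of compounds within control limits plus 3 SD, cut at about 15% in these data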;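 note: 0% = median of all compound wells on the plate and 100% = blocking peptide control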
Target sequence (P02675 whole entry, looked up): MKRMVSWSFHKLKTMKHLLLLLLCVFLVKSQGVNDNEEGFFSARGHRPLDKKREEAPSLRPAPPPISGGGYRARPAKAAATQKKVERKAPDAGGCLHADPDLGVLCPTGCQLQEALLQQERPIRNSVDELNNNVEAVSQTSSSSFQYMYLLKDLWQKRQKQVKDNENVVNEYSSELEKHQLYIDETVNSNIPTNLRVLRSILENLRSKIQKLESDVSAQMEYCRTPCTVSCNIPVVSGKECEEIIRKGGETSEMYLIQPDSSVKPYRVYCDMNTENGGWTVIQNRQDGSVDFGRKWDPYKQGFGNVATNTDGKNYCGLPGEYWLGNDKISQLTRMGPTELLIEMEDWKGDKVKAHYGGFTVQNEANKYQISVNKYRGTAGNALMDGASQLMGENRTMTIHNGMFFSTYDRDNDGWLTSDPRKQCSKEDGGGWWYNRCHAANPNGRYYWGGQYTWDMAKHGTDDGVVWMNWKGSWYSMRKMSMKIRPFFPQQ
PLCb3 inh: PLC-beta3 (human) inhibition, primary screen; Q01970; Purified PLC-beta3, fluorogenic substrate, fluorescence; inhibition, % at 12.2 µM; actives 0.18% (n = 370,000); AID 720704; in the data active = inhibition above about 11%;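 note: 0% = median of compound wells on plate and 100% = full blocker control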
PLC-gamma1 inh: blocks human PLC-gamma1 enzyme activity | AID 720700 | actives 0.84% (n = 370,000) | P19174 | inhibition, % at 12.2 µM | purified PLC-gamma1, fluorogenic substrate, fluorescence; in the data active = inhibition above about 9.5%
CendR NRP1 mod: alters CendR peptide binding to human NRP-1 | O14786 | actives 0.85% (n = 360,000) | inhibition, % at 25 µM | FAM-RPARPAR peptide binding to NRP-1, fluorescence polarization | AID 602438;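 active = inhibition or corrected inhibition above about 18%, plus a signal ratio from 0.5 to 1.5, limit read from the data, passing the limit was not always enough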
DDE Tn7 FP inh: disrupts Tn7 cyclic peptide binding to fibrin D-Dimer-E complex. P02675. FP displacement of FITC-Tn7 peptide from fibrin DD(E); 0% = median of compound wells per plate. inhibition, % at 8.3 µM. actives 0.13% (n = 370,000). AID 720508;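 active = inhibition above the mean of compounds falling within the control limits plus 3 SD of them, cut at about 14% in these data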;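 note: 0% = plate median of compound wells and 100% = 10 µM Aha-Tn7 peptide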
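assay system = human clot-derived fibrin DD(E) complex | quantity = Fibrin-DD(E) at 2 µM final | timing = 10 min preincubation, 3 h with tracer, room temperature | signal = fluorescence polarization | measure = percent inhibition | benchmarks = high control wells with 10 µM unlabelled Aha-Tn7 peptide (full inhibition) | replicates = singlicate testing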
KLK7 zymogen act: activators of human kallikrein-7 zymogen; purified proKLK7, EDANS-DABCYL substrate fluorescence; 100% is mature enzyme control, 0% vehicle; actives 0.9% (n = 370,000); activation, % at 7 µM; AID 652039;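 active = activation above the mean of all tested compounds plus 3 SD, computed per campaign excluding outliers beyond control limits, cut at about 13% in these data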
DDE Tn6 FP ctr: DD(E)-Tn6 binding inhibition, counter-screen. shares compounds with Tn6 DDE FP. actives 2% (n = 680). inhibition, % at 8.3 µM. Fibrin DD(E), TRITC-Tn6 fluorescence polarization displacement; 0% = median of compound wells, not DMSO;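 active = inhibition above the mean of test compounds lying between the control limits plus 3 SD of those, cut at about 14% in these data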;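 note: 0% = median of compound wells and 100% = wells with Aha-Tn7 blocking peptide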
Tn6 DDE conf: DD(E)-Tn6 binding inhibition, FP confirmation; shares compounds with Tn6 DDE FP; FP displacement of TRITC-Tn6 peptide from DD(E); 0% = per-plate median of test wells; inhibition, % at 8.3 µM; actives 10% (n = 680); AID 720631;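 active = inhibition above the mean of compounds lying within the control limits plus 3 SD, cut at about 16% in these data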;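 note: 100% = high control wells holding a competing inhibitor peptide at 10 µM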
Numbers without * were called inactive; i = inactive; . = no result given. The list is not random: actives were taken first. Their share in the collection is about 3%.

SMILES	Tn6 DDE FP	PLCb3 inh	PLC-gamma1 inh	CendR NRP1 mod	DDE Tn7 FP inh	KLK7 zymogen act	DDE Tn6 FP ctr	Tn6 DDE conf
CC(C)CCNC(=O)c1cc(-c2cccs2)nc2ccccc12	-4	-206	-139	-4	-5	-11	.	.
CCCCC[C@@H](O)c1cc2ccccc2c(=O)o1	16*	-1	0	-8	4	0	0	-3
COc1ccc(S[C@]2(C(=O)N(C)C)CC(=O)N(c3ccccc3)[C@@H]2c2ccc(OC)cc2)cc1	-2	-1	0	.	1	0	.	.
COc1ccc(S[C@]2(C(=O)NCCCN(C)C)CC(=O)N[C@@H]2c2ccc(OC)cc2)cc1	-3	-2	-1	.	-1	0	.	.
O=C1CCCC2=C1Sc1ccc(Cl)cc1N2	-3	-49	-26	138	6	-1	.	.
O=C(NN1C(=O)NC2(CCCCC2)C1=O)c1cc(F)cc(F)c1	8	-3	-1	12	2	1	.	.
NS(=O)(=O)c1ccc(Nc2ccc3cc(S(=O)(=O)N4CCCCC4)ccc3n2)cc1	36*	i	i	7	-7	4	5	-21
Cc1csc(SCC(=O)NCc2cccc(Cl)c2)n1	17*	-3	-1	-13	1	0	1	1
COc1ccc(C(=O)N(Cc2ccccc2)c2cccc(C)c2)cc1	17*	-4	-2	20	1	0	1	-3
Cc1ccc(C2NC(=O)c3c(sc4c3CCN(C)C4)N2)s1 (configuration not stated)	18*	-302	-241	-90	-3	6	11	6
N=c1c(C(=O)NCc2ccc(F)cc2)cc2c(=O)n3ccccc3nc2n1CCCN1CCOCC1	-3	-315	-237	-18	4	5	.	.
COc1ccc(C2(C)NC(=O)N(CC(=O)NC(C)c3ccc(CC(C)C)cc3)C2=O)cc1 (configuration not stated)	19*	-3	0	-9	2	1	9	0
C=C(C)C(=O)N1CC2(CC(c3cccc(NC(=O)CC(c4ccccc4)c4ccccc4)c3)=NO2)C[C@H]1C(N)=O (some centres not stated)	15*	2	1	1	4	1	2	2
O=C(c1ccc(Br)cc1)N1CCN(S(=O)(=O)c2ccccc2)CC1	16*	-9	-4	-9	-9	-1	-5	-11
CCCCCC(=O)Nc1ccc2oc(-c3cncc(Br)c3)nc2c1	16*	-39	-27	-12	-1	3	-5	-13
CN(c1ccccc1)S(=O)(=O)c1ccc(Cl)c(C(=O)Nc2ccc(-c3nc4ccccc4[nH]3)cc2)c1	39*	-263	-266	3	11	-37	-1	21*
CCCCC(CC)C(=O)N1CCN(C(=O)c2ccco2)CC1 (configuration not stated)	17*	0	-3	-1	5	1	-9	-10
CCOC(=O)CC[C@@H]1CC[C@]2(CCCN(S(=O)(=O)C3CCCCC3)C2)O1	0	3	3	.	3	1	.	.
CC1(C(=O)NS(=O)(=O)c2cccc(Cl)c2)CCN1C(=O)Cc1cc(F)ccc1F (configuration not stated)	16*	3	1	-20	-2	0	-2	-4
COC(=O)[C@]12C[C@H](CC(=O)N3CCCCC3)C(=O)N(Cc3ccco3)C1=C[C@H](COCc1ccccc1)O[C@@H]2C	-1	3	3	.	-5	0	.	.
COc1cc(-c2c(C#N)c(N)nc3c2CCCC3)ccc1O	5	-23	-24	-1	4	1	.	.
COc1ccc(S[C@]2(C(=O)N3CCOCC3)CC(=O)N(C(=O)CCc3ccccc3)[C@@H]2c2ccc(OC)cc2)cc1	0	1	1	.	-3	1	.	.
COP(=O)(CC(=O)OC(C)(C)C)C(CC(C)C)NC(=O)OCc1ccccc1 (configuration not stated)	4	3	-2	.	4	-1	.	.
CCN1C(=O)CC(N2CCN(CC(=O)NC(C)C)CC2)C1=O (configuration not stated)	16*	3	8	4	-2	0	1	-2
